In data set [1] the test system is Chlamydia trachomatis. The experiment in a line: Antibacterial activity against azithromycin-tolerant 0.01 MOI Chlamydia trachomatis L2AZM#23 harboring mutation in bacterial ribosomal protein L4 infected in mouse L2 cells treated 2 hrs after infection measured on day 7 by plaque assay. It is filed as functional. The method, boiled down: (§1)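 Susceptibility measured in a plaque assay on confluent mouse fibroblast L2 cell monolayers in 60-mm dishes. The inoculum was 10^5 chlamydial PFU, equal to an MOI of 0.01. MIC was taken as the drug concentration that inhibited development of these 10^5 PFU.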

The subject of the next data set is Chlamydia psittaci 6BC. The experiment in a line: Antibacterial activity against 0.01 MOI wild type Chlamydia psittaci 6BC BCRB infected in mouse L2 cells treated 2 hrs after infection measured on day 7 by plaque assay. The class given is functional. An outline of the steps:
as §1

Data set [2] deals with Chlamydia trachomatis. The data set is described as follows: Antibacterial activity against azithromycin-tolerant 0.01 MOI Chlamydia trachomatis L2AZM#31 harboring mutation in bacterial ribosomal protein L4 infected in mouse L2 cells treated 2 hrs after infection measured on day 7 by plaque assay. It is filed as functional. An outline of the steps:
as §1

The subject of data set [3] is Chlamydia trachomatis. The data set is described as follows: Antibacterial activity against 0.01 MOI wild type Chlamydia trachomatis L2/LGV/434/Bu infected in mouse L2 cells treated 2 hrs after infection measured on day 7 by plaque assay. The class given is functional. The method, boiled down:
as §1

A short description of data set [4]: Biodistribution in healthy human epithelial lining fluid assessed as drug accumulation at 500 mg. The class given is ADME, organism-based. The conditions noted are these: in vivo.

Here are results for 6 compounds from ChEMBL document CHEMBL1151434 (Antimicrob Agents Chemother, 2007).

≈ marks a conversion by molar mass, not a printed value.

Consider SPIRAMYCIN, for which the MIC in the data set on Chlamydia trachomatis [1] came out at 4 µg/mL; against Chlamydia psittaci 6BC, 1 µg/mL; against Chlamydia trachomatis [2] it was 4 µg/mL; in the data set with Chlamydia trachomatis [3], 0.8 µg/mL.
For `CC[C@H]1OC(=O)[C@H](C)[C@@H](O[C@H]2C[C@@](C)(OC)[C@@H](O)[C@H](C)O2)[C@H](C)[C@@H](O[C@@H]2O[C@H](C)C[C@H](N(C)C)[C@H]2O)[C@](C)(O)C[C@@H](C)CN(C)[C@H](C)[C@@H](O)[C@]1(C)O` [AZITHROMYCIN], the Drug uptake in data set [4] is 2 µg/mL. In addition, the MIC came out at 0.8 µg/mL (≈ 1.07 µM) against Chlamydia trachomatis [1], 0.1 µg/mL (≈ 0.134 µM) in the data set on Chlamydia psittaci 6BC, 0.8 µg/mL (≈ 1.07 µM) with Chlamydia trachomatis [2] and 0.1 µg/mL (≈ 0.134 µM) in the data set with Chlamydia trachomatis [3].
As to `CC[C@H]1OC(=O)[C@H](C)[C@@H](O[C@H]2C[C@@](C)(OC)[C@@H](O)[C@H](C)O2)[C@H](C)[C@@H](O[C@@H]2O[C@H](C)C[C@H](N(C)C)[C@H]2O)[C@](C)(O)C[C@@H](C)C(=O)[C@H](C)[C@@H](O)[C@]1(C)O` [ERYTHROMYCIN], the MIC against Chlamydia trachomatis [1] was determined as 0.8 µg/mL (≈ 1.09 µM); in the data set with Chlamydia psittaci 6BC it was 0.2 µg/mL (≈ 0.273 µM); against Chlamydia trachomatis [2] it was 0.8 µg/mL (≈ 1.09 µM); against Chlamydia trachomatis [3], 0.2 µg/mL (≈ 0.273 µM).
As to `CCC[C@@H]1C[C@@H](C(=O)N[C@@H]([C@H]2O[C@H](SC)[C@H](O)[C@@H](O)[C@H]2O)[C@H](C)Cl)N(C)C1` [CLINDAMYCIN], the MIC in the data set on Chlamydia trachomatis [1] turned out to be 0.5 µg/mL (≈ 1.18 µM); with Chlamydia psittaci 6BC, 0.4 µg/mL (≈ 0.941 µM); against Chlamydia trachomatis [2] it was 0.5 µg/mL (≈ 1.18 µM); in the data set on Chlamydia trachomatis [3], 0.125 µg/mL (≈ 0.294 µM).
Consider `CO[C@@H]1[C@@H](O[C@@H]2O[C@H](C)[C@@H](O[C@H]3C[C@@](C)(O)[C@@H](OC(=O)CC(C)C)[C@H](C)O3)[C@H](N(C)C)[C@H]2O)[C@@H](CC=O)C[C@@H](C)[C@@H](O)/C=C/C=C/C[C@@H](C)OC(=O)C[C@H]1OC(C)=O` [JOSAMYCIN], for which the MIC with Chlamydia trachomatis [1] turned out to be 0.2 µg/mL (≈ 0.242 µM); in the data set on Chlamydia psittaci 6BC, 0.05 µg/mL (≈ 0.0604 µM); in the data set with Chlamydia trachomatis [2], 0.2 µg/mL (≈ 0.242 µM); in the data set on Chlamydia trachomatis [3], 0.05 µg/mL (≈ 0.0604 µM).
As to `O=C(N[C@H](CO)[C@H](O)c1ccc([N+](=O)[O-])cc1)C(Cl)Cl` [CHLORAMPHENICOL], the MIC in the data set with Chlamydia trachomatis [1], against Chlamydia trachomatis [2] and against Chlamydia trachomatis [3] was 0.4 µg/mL (≈ 1.24 µM) each time.
